Assay results: ChEMBL document CHEMBL1137912, “Novel isoxazole carboxamides as growth hormone secretagogue receptor (GHS-R) antagonists” (Bioorg Med Chem Lett, 2004)

What was measured:
[1] = biological target: T1, Growth hormone secretagogue receptor type 1 (Homo sapiens, UniProt Q92847); assay: Ability to inhibit ghrelin induced increase in intracellular [Ca2+] in CHO-K cells was determined by FLIPR assay; format: functional, cell-based
Summary of the method: (§1)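 Antagonist mode in CHO-K cells stably expressing human GHS-R, grown to confluency overnight. Cells were loaded with Fluo-4 AM plus probenecid in DPBS for 1–3h in the dark at room temperature, then washed. Compound was added in 0.1% BSA/4% DMSO DPBS and read for 3min. Ghrelin was then added and read a further 3min at ex 488/em 520nm. IC50 from sigmoidal fit.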

[2] = biological target: T1, Growth hormone secretagogue receptor type 1; assay: Ability to displace [125I]ghrelin from cloned human GHS-R expressed in CHO-K cells was determined (Kd of ghrelin is 0.4 nM); format: cell-based
[3] = biological target: T1, Growth hormone secretagogue receptor type 1; assay: Binding affinity to displace [125I]ghrelin from cloned human GHS-R expressed in CHO-K cells was determined (Kd of ghrelin is 0.4 nM); format: cell-based
[4] = biological target: T1, Growth hormone secretagogue receptor type 1; assay: Ability to inhibit ghrelin induced increase in intracellular [Ca2+] in CHO-K cells; format: functional, cell-based; summary of the method: as §1
[5] = biological target: Growth hormone secretagogue receptor type 1 (Rattus norvegicus, UniProt O08725); assay: Inhibitory concentration against rat Growth hormone secretagogue receptor
Sequence of Growth hormone secretagogue receptor type 1 (Rattus norvegicus, UniProt O08725) (O08725 whole entry): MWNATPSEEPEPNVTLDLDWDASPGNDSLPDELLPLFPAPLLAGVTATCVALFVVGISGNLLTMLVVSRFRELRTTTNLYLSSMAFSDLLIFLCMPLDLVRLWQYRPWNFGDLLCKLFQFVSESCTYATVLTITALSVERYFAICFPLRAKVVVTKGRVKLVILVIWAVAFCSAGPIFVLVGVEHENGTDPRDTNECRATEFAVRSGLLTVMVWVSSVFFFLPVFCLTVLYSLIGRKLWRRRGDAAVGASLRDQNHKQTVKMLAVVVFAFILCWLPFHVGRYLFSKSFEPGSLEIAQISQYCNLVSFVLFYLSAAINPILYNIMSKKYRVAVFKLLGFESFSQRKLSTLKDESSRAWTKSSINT

[6] = biological target: Growth hormone secretagogue receptor type 1 (Mus musculus, UniProt Q99P50); assay: Inhibitory concentration against mouse Growth hormone secretagogue receptor
Sequence of Growth hormone secretagogue receptor type 1 (Mus musculus, UniProt Q99P50) (Q99P50 whole entry): as the sequence (O08725 whole entry) above, with P30S, A249S counted along it

T1 sequence (Q92847 whole entry): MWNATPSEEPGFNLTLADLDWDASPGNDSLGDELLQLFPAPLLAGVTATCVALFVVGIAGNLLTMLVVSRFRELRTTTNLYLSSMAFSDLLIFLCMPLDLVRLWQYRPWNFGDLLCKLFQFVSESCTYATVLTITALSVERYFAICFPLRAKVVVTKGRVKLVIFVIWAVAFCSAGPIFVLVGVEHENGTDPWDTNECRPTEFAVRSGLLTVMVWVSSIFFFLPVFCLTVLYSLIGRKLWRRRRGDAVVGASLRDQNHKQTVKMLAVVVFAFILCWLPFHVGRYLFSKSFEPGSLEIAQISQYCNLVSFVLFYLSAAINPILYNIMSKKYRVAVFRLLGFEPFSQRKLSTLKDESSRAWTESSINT

Structure (SMILES) | IC50 [1] [nM] | IC50 [2] [nM] | further results
CCN(CC)c1ccc(NC(=O)c2c(-c3c(Cl)cccc3Cl)noc2CCN2C(=O)CCC2(C)C)cc1 | 15 | 39 | 
CCN(CC)c1ccc(NC(=O)c2c(-c3c(Cl)cccc3Cl)noc2CCOC)cc1 | 115 | 110 | 
CCN(CC)c1ccc(NC(=O)c2c(-c3c(Cl)cccc3Cl)noc2C(C)C)cc1 | 861 | 150 | 
CCc1onc(-c2c(Cl)cccc2Cl)c1C(=O)Nc1ccc(N(CC)CC)cc1 | 319 | 147 | 
CCN(CC)c1ccc(NC(=O)c2c(-c3c(Cl)cccc3Cl)noc2CCC2CCOCC2)cc1 | 146 | 29 | 
CCN(CC)c1ccc(NC(=O)c2c(-c3c(Cl)cccc3Cl)noc2C)cc1 | 180 |  | IC50 [3]: 130 nM
CCN(CC)c1ccc(NC(=O)c2c(-c3c(Cl)cccc3Cl)noc2CCC2OCCO2)cc1 | 56 | 25 | 
CCN(CC)c1ccc(NC(=O)c2c(-c3c(Cl)cccc3Cl)noc2CCN(C)C(C)=O)cc1 | 19 | 34 | 
CCN(CC)c1ccc(NC(=O)c2c(-c3c(Cl)cccc3Cl)noc2CCN2CCCC2=O)cc1 | 18 | 18 | 
CCN(CC)c1ccc(NC(=O)c2c(-c3c(Cl)cccc3Cl)noc2CN2CCCC2=O)cc1 | 98 | 122 | 
CCN(CC)[C@H]1CC[C@H](NC(=O)c2c(-c3c(Cl)cccc3Cl)noc2CCC2OCCCO2)CC1 |  | 87 | IC50 [4]: 3 nM
CCN(CC)c1ccc(NC(=O)c2c(-c3c(Cl)cccc3Cl)noc2CCC2CCCO2)cc1 (configuration not stated) | 57 | 57 | 
CCN(CC)c1ccc(NC(=O)c2c(-c3c(Cl)cccc3Cl)noc2CCN2CCN(C)C2=O)cc1 | 10 | 21 | 
CCN(CC)[C@H]1CC[C@H](NC(=O)c2c(-c3c(Cl)cccc3Cl)noc2CCN2CCCCC2=O)CC1 | 190 | 139 | 
CCN(CC)c1ccc(NC(=O)c2c(-c3c(Cl)cccc3Cl)noc2CCC2OCCCO2)cc1 | 19 | 6 | 
CCN(CC)c1ccc(NC(=O)c2c(-c3c(Cl)cccc3Cl)noc2CCc2ccccc2OC)cc1 | 714 | 389 | 
CCCc1onc(-c2c(Cl)cccc2Cl)c1C(=O)Nc1ccc(N(CC)CC)cc1 | 492 | 131 | 
CCN(CC)c1ccc(NC(=O)c2c(-c3c(Cl)cccc3Cl)noc2CCc2ccc3c(c2)OCO3)cc1 | 93 | 47 | 
CCN(CC)c1ccc(NC(=O)c2c(-c3c(Cl)cccc3Cl)noc2CCCO)cc1 | 308 | 132 | 
CCN(CC)[C@H]1CC[C@H](NC(=O)c2c(-c3c(Cl)cccc3Cl)noc2CCC2CCCO2)CC1 (some centres not stated) | 103 | 194 | 
CCN(CC)c1ccc(NC(=O)c2c(-c3c(Cl)cccc3Cl)noc2CCC2CCCCO2)cc1 (configuration not stated) | 102 | 39 | 
CCN(CC)c1ccc(NC(=O)c2c(-c3c(Cl)cccc3Cl)noc2CCc2cccc3c2OCO3)cc1 | 564 | 162 | 
CCN(CC)c1ccc(NC(=O)c2c(-c3c(Cl)cccc3Cl)noc2CCN2CCCCC2=O)cc1 | 8 | 9 | 
CCN(CC)[C@H]1CC[C@H](NC(=O)c2c(-c3c(Cl)cccc3Cl)noc2CCc2ccc3c(c2)OCO3)CC1 | 54 | 32 | IC50 [5]: 12 nM; IC50 [6]: 7 nM
CCN(CC)[C@H]1CC[C@H](NC(=O)c2c(-c3c(Cl)cccc3Cl)noc2C)CC1 | 57 | 53 | 
